Measurements published in ChEMBL document CHEMBL4431317, “Allosteric Inhibition of SHP2: Identification of a Potent, Selective, and Orally Efficacious Phosphatase Inhibitor” (J Med Chem, 2016).
Values belong to the molecule of their own block, whether it stands above or below them. Active and inactive are the calls of the source. No cut-off for these calls is given here.

Legend:
[1] = target: T1, Tyrosine-protein phosphatase non-receptor type 11 (Homo sapiens, UniProt Q06124); test: Inhibition of human 6his-tagged SHP2 (2 to 593 residues) expressed in Escherichia coli BL21 Star (DE3) cells preincubated with IRS1_pY1172(dPEG8)pY1222 for 30 to 60 mins followed by addition of DiFMUP measured after 30 mins by fluorescence analysis
T1 sequence (Q06124 whole entry): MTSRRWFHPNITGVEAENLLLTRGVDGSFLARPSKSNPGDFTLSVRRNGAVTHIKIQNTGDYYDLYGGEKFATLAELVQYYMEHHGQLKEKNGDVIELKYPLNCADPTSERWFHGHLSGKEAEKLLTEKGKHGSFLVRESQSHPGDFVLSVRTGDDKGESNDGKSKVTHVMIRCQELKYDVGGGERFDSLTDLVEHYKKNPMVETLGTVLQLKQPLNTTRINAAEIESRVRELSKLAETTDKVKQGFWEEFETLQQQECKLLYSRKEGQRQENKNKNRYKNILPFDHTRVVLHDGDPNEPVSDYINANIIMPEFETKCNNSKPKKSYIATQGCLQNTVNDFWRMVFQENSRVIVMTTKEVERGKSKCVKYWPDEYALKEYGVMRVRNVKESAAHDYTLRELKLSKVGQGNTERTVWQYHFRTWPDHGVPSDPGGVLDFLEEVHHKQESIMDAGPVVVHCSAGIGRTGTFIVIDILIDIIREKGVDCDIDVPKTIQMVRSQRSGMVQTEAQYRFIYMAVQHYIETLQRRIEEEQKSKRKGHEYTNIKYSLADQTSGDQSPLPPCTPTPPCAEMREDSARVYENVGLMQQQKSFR

[2] = target: T2, Tyrosine-protein phosphatase non-receptor type 11 (Homo sapiens) (UniProt Q06124); test: Inhibition of human 6his-tagged SHP2 (1 to 525 residues) expressed in Escherichia coli BL21 Star (DE3) cells assessed as change in melting temperature at 100 uM by SYPRO orange dye based differential scanning fluorometry
T2 sequence (whole entry): T1 sequence (Q06124 whole entry)
Procedure, shortened: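 Thermal shift with SHP2 1-525 construct at 100 µg/mL, 5× SYPRO Orange, 100 mM Bis-Tris pH 6.5, 100 mM NaCl, 0.25 mM TCEP, 5% DMSO; compound at 100 µM final. Ramp 25–75 °C in 0.5 °C steps, ex 465/em 580 nm. Tm as transition midpoint by semi-parametric fit; ΔTm against mean of 32 DMSO-only apo controls per plate.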

[3] = target: T1, Tyrosine-protein phosphatase non-receptor type 11; test: Inhibition of human SHP2 PTP domain (237 to 529 residues) by fluorescence analysis
[4] = Drug uptake in plasma of immunocompromised nude mouse xenografted with human KYSE520 cells administered qd via oral gavage; assay type: ADME; details: in the assay text read “administered as a single dose via” for “administered qd via”
Procedure, shortened: (§1)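 Female nude mice bearing subcutaneous KYSE-520 xenografts (3 x 10^6 cells in 50% matrigel/HBSS) received a single oral gavage dose of vehicle or compound (30 or 100 mg/kg) once tumors reached roughly 500 mm3. Euthanized at set time points; plasma harvested for drug levels and xenograft fragments for p-ERK.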

[5] = Solubility of the compound at pH 6.8; assay type: physicochemical; details: buffer
[6] = Apparent permeability across apical to basolateral side in human Caco2 cells; assay type: ADME, cell-based; details: Caco-2
[7] = AUC in C57BL/6 mouse at 5 mg/kg, po by LC-MS/MS analysis; assay type: ADME, organism-based; details: in vivo
Procedure, shortened: (§2)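 Male C57BL/6 mice dosed orally at 5 mg/kg. Whole blood taken by tail transection at 0.25, 0.5, 1, 2, 4 and 7 h into EDTA. Plasma stored at -20 °C, precipitated with acetonitrile containing internal standard. PK parameters from noncompartmental analysis; AUClast by linear trapezoidal rule. %F = (AUCinf,po/AUCinf,iv)×(Dose iv/Dose po), with IV reference at 1 mg/kg via tail vein. Results given as mean.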

[8] = Oral bioavailability in C57BL/6 mouse at 5 mg/kg by LC-MS/MS analysis; assay type: ADME, organism-based; details: in vivo; procedure, shortened: as §2
Mus musculus = test: In vivo inhibition of ERK phosphorylation in human KYSE520 cells xenografted in immunocompromised nude mouse at 30 and 100 mg/kg administered qd through oral gavage; assay type: functional, organism-based; details: in the assay text read “administered as a single dose through” for “administered qd through”; procedure, shortened: as §1
KYSE-520 cell line [9] = test: Antitumor activity against human KYSE520 cells xenografted in immunocompromised nude mouse assessed as tumor growth inhibition at 10 mg/kg administered qd through oral gavage relative to vehicle control; assay type: functional
Procedure, shortened: (§3)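 Female nude mice inoculated subcutaneously with 3 x 10^6 parental KYSE-520 cells in 50% phenol red-free matrigel in HBSS. Tumors calipered twice weekly in two dimensions. At roughly 200 mm3, mice randomized to vehicle, test compound (10, 30 or 100 mg/kg qd) or erlotinib (80 mg/kg qd), all by oral gavage. Growth compared with vehicle group.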

KYSE-520 cell line [10] = test: Antitumor activity against human KYSE520 cells xenografted in immunocompromised nude mouse assessed as tumor growth inhibition at 30 mg/kg administered qd through oral gavage relative to vehicle control; assay type: functional; procedure, shortened: as §3
KYSE-520 cell line [11] = test: Antitumor activity against human KYSE520 cells xenografted in immunocompromised nude mouse assessed as tumor growth at 100 mg/kg administered qd through oral gavage relative to vehicle control; assay type: functional; procedure, shortened: as §3
KYSE-520 cell line [12] = test: Antitumor activity against human KYSE520 cells xenografted in immunocompromised nude mouse assessed as tumor stasis at 80 mg/kg administered qd through oral gavage relative to vehicle control; assay type: functional, organism-based; procedure, shortened: as §3

IC50 [1]: 99 µM
Structure (SMILES): C[C@@H]1CN(c2ncc(-c3cccc(Cl)c3)c(N)n2)C[C@H](C)N1

ΔTm [2]: 3 to 3.02 °C | IC50 [3]: > 100 µM
Structure (SMILES): C[C@@H]1CN(c2ncc(-c3cccc(Cl)c3Cl)c(N)n2)C[C@H](C)N1

IC50 [1]: > 100 µM
Structure (SMILES): Cc1cccc(-c2cnc(N3C[C@@H](C)N[C@@H](C)C3)nc2N)c1C

IC50 [1]: 1.3 µM
Structure (SMILES): Nc1nc(N2CCC(N)CC2)ncc1-c1cccc(Cl)c1Cl

IC50 [1]: 22 µM
Structure (SMILES): CNc1nc(N2CCC(C)(N)CC2)cnc1-c1cccc(Cl)c1Cl

IC50 [1]: 6.5 µM
Structure (SMILES): CN(C)C1CCN(c2ncc(-c3cccc(Cl)c3Cl)c(N)n2)CC1

IC50 [1]: 54 µM
Structure (SMILES): C[C@@H]1CN(c2ncc(-c3ccc(Cl)c(Cl)c3)c(N)n2)C[C@H](C)N1

Drug uptake [4]: Dose-dependent effect | solubility [5]: > 500 µM | Papp A→B [6]: 13.2 ×10⁻⁶ cm/s | AUC [7]: 565 µM·h | bioavailability [8]: 46%
Structure (SMILES): CC1(N)CCN(c2cnc(-c3cccc(Cl)c3Cl)c(N)n2)CC1
inhibition (Mus musculus): Active | TGI (KYSE-520 cell line [9]): 19% | TGI (KYSE-520 cell line [10]): 61% | T/C (KYSE-520 cell line [11]): 3%

Structure (SMILES): C#Cc1cccc(Nc2ncnc3cc(OCCOC)c(OCCOC)cc23)c1
Activity (KYSE-520 cell line [12]): Active
